The text below walks through data of ChEMBL document CHEMBL1138547, “Synthesis, biological evaluation and 2D-QSAR analysis of benzoxazoles as antimicrobial agents” (2009).

In brackets after ≈: the same amount, converted by molar mass.

Assay type in all cases: functional
In assay [1] the test system is Klebsiella pneumoniae. Nature of the assay: Antimicrobial activity against Klebsiella pneumoniae RSHM 574 after 24 hrs. The procedure, abridged: (§1)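 MIC by twofold serial dilution in Mueller-Hinton broth (MHB); MHB also used to dilute the bacterial suspension. Wells held 10^3 cfu/ml bacteria after inoculation. Controls: 80% DMSO, 20% EtOH, methanol, DMSO, PBS, organism alone and medium alone. Triplicate in each run. MIC taken as the lowest concentration completely inhibiting macroscopic growth.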

The subject of assay [2] is Staphylococcus aureus. The assay can be described thus: Antimicrobial activity against multidrug-resistant Staphylococcus aureus after 24 hrs. The procedure, abridged:
(§2)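 Twofold serial broth dilution in Mueller-Hinton broth. MHB was used both to dilute the bacterial suspension and for the twofold compound dilutions, giving 10^3 cfu/ml bacteria per well after inoculation. Solvent, medium and organism-only wells served as controls. Each organism was run in triplicate.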

Assay [3] deals with Escherichia coli. Nature of the assay: Antimicrobial activity against multidrug-resistant Escherichia coli after 24 hrs. The procedure, abridged:
as §2

Assay [4] relates to Candida albicans. Nature of the assay: Antimicrobial activity against multidrug-resistant Candida albicans isolates after 24 to 48 hrs. The procedure, abridged:
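Yeast broth microdilution following CLSI M27-A, with Sabouraud dextrose medium noted for antifungal assays. Fresh cultures at McFarland 0.5 (10^6 cfu/ml) were diluted to 10^4 cfu/ml and inoculated into twofold compound dilutions. Trays were incubated at 35 °C in a humid chamber and read at 48 h, in triplicate. MIC was the lowest concentration giving complete macroscopic growth inhibition.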

In assay [5] the test system is Klebsiella pneumoniae. The assay can be described thus: Antimicrobial activity against multidrug-resistant Klebsiella pneumoniae after 24 hrs. The gist of the method: as §2
Assay [6] deals with Pseudomonas aeruginosa. The assay can be described thus: Antimicrobial activity against Pseudomonas aeruginosa ATCC […] after 24 hrs. The gist of the method:
as §1

In assay [7] the test system is Escherichia coli. The assay can be described thus: Antimicrobial activity against Escherichia coli ATCC 25922 after 24 hrs. The procedure, abridged:
as §1

Assay [8] concerns Candida albicans. Nature of the assay: Antimicrobial activity against Candida albicans ATCC 10231 after 24 to 48 hrs. The procedure, abridged: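 Twofold serial dilution following CLSI M27-A. Yeast suspension made at 10^4 cfu/ml by diluting a fresh culture at McFarland 0.5 (10^6 cfu/ml). Inoculated into the diluted compound, incubated at 35 °C in a humid chamber, read after 48 h. Triplicate in each run. MIC is the lowest concentration completely inhibiting macroscopic growth.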

Assay [9] deals with Bacillus subtilis. The assay can be described thus: Antimicrobial activity against ceftriazone-resistant Bacillus subtilis after 24 hrs. The procedure, abridged:
as §2

The test system of assay [10] is Bacillus subtilis. Nature of the assay: Antimicrobial activity against Bacillus subtilis ATCC 6633 after 24 hrs. The gist of the method:
as §1

In assay [11] the test system is Staphylococcus aureus. Nature of the assay: Antimicrobial activity against Staphylococcus aureus ATCC 25923 after 24 hrs. The procedure, abridged: as §2
The mark [12] stands for this setting: Bacillus subtilis, ATCC 6633, 24 h.

Broadly, the MIC is the lowest concentration that inhibits growth of the organism. Read a high MIC as a need for much substance. Turning to `CCc1ccc(-c2nc3ccc([N+](=O)[O-])cc3o2)cc1`, the MIC in [1] (RSHM 574, 24 h) worked out at 50 µg/mL (≈ 186 µM); in assay [2], 100 µg/mL (≈ 373 µM); in [3], 100 µg/mL (≈ 373 µM); in [4], 100 µg/mL (≈ 373 µM); in assay [5] it was 100 µg/mL (≈ 373 µM); in [6], 50 µg/mL (≈ 186 µM). In addition, the minimum inhibitory concentration (MIC) in [7] (ATCC 25922, 24 h) is 50 µg/mL (≈ 186 µM); in assay [8], 50 µg/mL (≈ 186 µM); in assay [9], 25 µg/mL (≈ 93.2 µM); in assay [10] (setting [12]) it was 50 µg/mL (≈ 186 µM); in assay [11] (ATCC 25923, 24 h), 100 µg/mL (≈ 373 µM). Also, in assay [10], the “log(1/C)” value came to 3.73.

For `Cc1ccc2nc(-c3ccccc3Cl)oc2c1`, the “log(1/C)” value in assay [10] stood at 3.989.

Consider `Cc1ccc2oc(-c3ccccc3F)nc2c1`, for which the “log(1/C)” value in assay [10] is reported as 3.959. For the same compound, the MIC in assay [10] (setting [12]) turned out to be 25 µg/mL (≈ 110 µM).

As to `Cc1ccc2oc(-c3ccc(Cl)cc3Cl)nc2c1`, in assay [10], the “log(1/C)” value is 4.046. In addition, the minimal inhibitory concentration (MIC) in assay [10] (setting [12]) was determined as 25 µg/mL (≈ 89.9 µM).

Turning to `Cc1ccc2oc(-c3ccc(Br)cc3)nc2c1`, in assay [10], the “log(1/C)” value came to 4.363. For the same compound, the lowest concentration to inhibit growth in assay [10] (setting [12]) (MIC) was 12.5 µg/mL (≈ 43.4 µM).

As to `CC1(C)S[C@@H]2[C@H](NC(=O)[C@H](N)c3ccccc3)C(=O)N2[C@H]1C(=O)O.O.O.O` [AMPICILLIN TRIHYDRATE], the MIC in [1] (RSHM 574, 24 h) stood at 2 µg/mL; in assay [2], 2 µg/mL; in [3], 256 µg/mL; in assay [5], 256 µg/mL; in [6] it was 4100 µg/mL; in assay [7] (ATCC 25922, 24 h), 8 µg/mL. Also, the minimum inhibitory concentration (MIC) in assay [9] worked out at 8 µg/mL; in assay [10] (setting [12]), 0.25 µg/mL; in [11] (ATCC 25923, 24 h), 0.03 µg/mL.

GENTAMICIN SULFATE: the MIC in assay [1] is 8 µg/mL; in assay [2], 1020 µg/mL; in [3], 1 µg/mL; in assay [5] it was 64 µg/mL; in assay [6], 2 µg/mL; in assay [7], 0.5 µg/mL. Further, the MIC in assay [9] stood at 512 µg/mL; in assay [10], 1 µg/mL; in assay [11], 0.06 µg/mL.

With `C[C@@H]1[C@H](O)[C@@H](C)/C=C/C=C/C=C/C=C/C=C/C=C/C=C/[C@H](O[C@@H]2O[C@H](C)[C@@H](O)[C@H](N)[C@@H]2O)C[C@@H]2O[C@](O)(C[C@@H](O)C[C@@H](O)[C@H](O)CC[C@@H](O)C[C@@H](O)CC(=O)O[C@H]1C)C[C@H](O)[C@H]2C(=O)O` [AMPHOTERICIN B], the MIC in assay [4] and in assay [8] was 1 µg/mL (≈ 1.08 µM) throughout.

For `Cc1ccc2oc(-c3ccccc3Cl)nc2c1`, the “log(1/C)” value in assay [10] is listed as 3.989. Moreover, in assay [10] (setting [12]), the MIC came out at 25 µg/mL (≈ 103 µM).

Turning to `Cc1ccc2oc(-c3ccccc3)nc2c1`, the “log(1/C)” value in assay [10] was found to be 4.224. In [10] (setting [12]), this compound returned a minimum inhibitory concentration (MIC) of 12.5 µg/mL (≈ 59.7 µM).

For `Cc1ccc2nc(-c3ccccc3F)oc2c1`, the “log(1/C)” value in assay [10] is recorded as 3.959. Besides, it took 25 µg/mL (≈ 110 µM) to inhibit growth in [10] (setting [12]) (MIC).

`Cc1ccc2oc(-c3ccccc3[N+](=O)[O-])nc2c1`: the “log(1/C)” value in assay [10] was found to be 4.007. Moreover, in assay [10] (setting [12]), inhibition of growth (MIC) required 25 µg/mL (≈ 98.3 µM).

As to `COc1ccccc1-c1nc2ccc(C)cc2o1`, in assay [10], the “log(1/C)” value was 3.981. For the same compound, in assay [10] (setting [12]), the MIC was determined as 25 µg/mL (≈ 104 µM).

Turning to `Cc1ccc2nc(-c3ccc(Br)cc3)oc2c1`, in assay [10], the “log(1/C)” value is listed as 4.363. The compound further yielded an MIC in assay [10] (setting [12]) of 12.5 µg/mL (≈ 43.4 µM).

Consider `CC1COc2c(N3CCN(C)CC3)c(F)cc3c(=O)c(C(=O)O)cn1c23` (stereo not given) [OFLOXACIN], for which the MIC in [1] (RSHM 574, 24 h) was determined as 0.25 µg/mL (≈ 0.692 µM); in assay [2] it was 2 µg/mL (≈ 5.53 µM); in [3] it was 32 µg/mL (≈ 88.6 µM); in [5], 64 µg/mL (≈ 177 µM); in [6], 8 µg/mL (≈ 22.1 µM); in assay [7] (ATCC 25922, 24 h) it was 0.125 µg/mL (≈ 0.346 µM). The MIC in assay [9] amounted to 32 µg/mL (≈ 88.6 µM); in [10] (setting [12]) it was 0.125 µg/mL (≈ 0.346 µM); in [11] (ATCC 25923, 24 h) it was 0.25 µg/mL (≈ 0.692 µM).

On to `OC(Cn1cncn1)(Cn1cncn1)c1ccc(F)cc1F` [FLUCONAZOLE], for which the minimal inhibitory concentration (MIC) in assay [4] stood at 64 µg/mL (≈ 209 µM); in assay [8], 1 µg/mL (≈ 3.27 µM).

Turning to `CO[C@H]1/C=C/O[C@@]2(C)Oc3c(C)c(O)c4c(O)c(c(/C=N/N5CCN(C)CC5)c(O)c4c3C2=O)NC(=O)/C(C)=C\C=C\[C@H](C)[C@H](O)[C@@H](C)[C@@H](O)[C@@H](C)[C@H](OC(C)=O)[C@@H]1C` [RIFAMPIN], the minimal inhibitory concentration (MIC) was found to be 16 µg/mL (≈ 19.4 µM) in assay [1] (RSHM 574, 24 h); 8 µg/mL (≈ 9.72 µM) in assay [2]; 64 µg/mL (≈ 77.8 µM) in [3]; 256 µg/mL (≈ 311 µM) in [5]; 32 µg/mL (≈ 38.9 µM) in assay [6]; 8 µg/mL (≈ 9.72 µM) in assay [7] (ATCC 25922, 24 h). For the same compound, the MIC in assay [9] is 256 µg/mL (≈ 311 µM); in assay [11] (ATCC 25923, 24 h) it was 0.5 µg/mL (≈ 0.608 µM).
